Measured values published in ChEMBL document CHEMBL4616669, “Bioisosteric Replacement of Arylamide-Linked Spine Residues with N-Acylhydrazones and Selenophenes as a Design Strategy to Novel Dibenzosuberone Derivatives as Type I 1/2 p38α MAP Kinase Inhibitors” (J Med Chem, 2020).

Experiments:
[1] = molecular target: T1, Mitogen-activated protein kinase 14 (Homo sapiens, UniProt Q16539); experiment: Inhibition of NanoBRET kinase tracer K4 binding to full-length human C-terminal NanoLuc-tagged p38alpha MAPK expressed in HEK293T cells incubated for 2 hrs by NanoBRET NanoGlo substrate based NanoBRET assay; type: cell-based, HEK-293T
Method in brief: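 Cellular reporter-displacement NanoBRET format, run in intact cells where the competing substrate ATP is present at cellular concentrations. The result is reported as an IC50.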

[2] = molecular target: T1, Mitogen-activated protein kinase 14; experiment: Inhibition of recombinant human full-length N-terminal GST-tagged p38alpha MAPK expressed in baculovirus infected Sf9 insect cells using p38 peptide as substrate preincubated for 15 mins followed by substrate addition and measured after 60 mins by ADP-glo assay
[3] = molecular target: T1, Mitogen-activated protein kinase 14; experiment: Inhibition of p38alpha MAPK (unknown origin) assessed as target residence time using ATF2 as substrate preincubated for 1 hr followed by jump dilution in presence of substrate and measured every 3 mins for 4 hrs by TR-FRET assay
[4] = molecular target: T1, Mitogen-activated protein kinase 14; experiment: Inhibition of p38alpha MAPK in human whole blood assessed as reduction in LPS-induced TNFalpha production preincubated for 2.5 hrs followed by LPS stimulation by ELISA; type: tissue-based
[5] = Stability of the compound in human liver microsomes at 100 uM measured after 180 mins in presence of NADPH generating system by LC-MS/MS analysis; type: ADME, Microsome; details: 3 h
[6] = Drug metabolism in human liver microsomes assessed as oxidation at 100 uM measured after 180 mins in presence of NADPH generating system by LC-MS/MS analysis; type: ADME, Microsome; details: 3 h

T1 sequence (Q16539 whole entry): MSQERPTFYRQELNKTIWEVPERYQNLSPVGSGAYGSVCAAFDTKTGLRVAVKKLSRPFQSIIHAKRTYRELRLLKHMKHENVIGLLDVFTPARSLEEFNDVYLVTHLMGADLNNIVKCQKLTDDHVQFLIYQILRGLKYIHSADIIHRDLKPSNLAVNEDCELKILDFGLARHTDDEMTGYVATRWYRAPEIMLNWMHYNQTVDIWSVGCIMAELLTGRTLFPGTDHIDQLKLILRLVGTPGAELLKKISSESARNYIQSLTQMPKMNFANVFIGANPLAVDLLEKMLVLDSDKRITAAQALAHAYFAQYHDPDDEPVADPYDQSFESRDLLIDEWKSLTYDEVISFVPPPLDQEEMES

IC50 [1] [nM] | IC50 [2] [nM] | TIME [3] [h] | IC50 [4] [nM] | Stability [5] | Drug metabolism [6] | Structure (SMILES)
15.5 | 29.7 | 0.372 | 276 |  |  | O=C(NCCN1CCOCC1)c1ccc2c(c1)C(=O)c1ccc(Nc3ccc(F)c(/C=N/NC(=O)c4cccs4)c3)cc1CC2
6.3 | 19.7 | 0.231 | 47 | Stable | Metabolite_Notdetected | O=C(NCCN1CCOCC1)c1ccc2c(c1)C(=O)c1ccc(Nc3ccc(F)c(/C=N/NC(=O)c4ccccc4)c3)cc1CC2
4.9 | 24.6 | 0.443 | 101 |  | Metabolite_Notdetected | O=C(NCCN1CCOCC1)c1ccc2c(c1)C(=O)c1ccc(Nc3ccc(F)c(NC(=O)c4ccc[se]4)c3)cc1CC2
 | 12 | 0.207 | 43 |  |  | O=C(NCCN1CCOCC1)c1ccc2c(c1)C(=O)c1ccc(Nc3ccc(F)c(NC(=O)c4cccs4)c3)cc1CC2
 |  | 0.0244 |  |  |  | O=C1c2ccc(Nc3ccc(F)cc3F)cc2CCc2ccc(OC[C@H](O)CO)cc21
30.4 | 16 | 0.281 | 490 |  |  | O=C(NCCN1CCOCC1)c1ccc2c(c1)C(=O)c1ccc(Nc3ccc(F)c(/C=N/NC(=O)c4ccc[se]4)c3)cc1CC2
 |  | 0.0511 |  |  |  | O=C(NCCN1CCOCC1)c1ccc2c(c1)C(=O)c1ccc(Nc3ccc(F)c(NC(=O)c4ccccc4)c3)cc1CC2
